# According to the RNAGym collection of RNA variant scans (doi:10.1038/s41586-018-0170-7):
# B1: tRNA (parent)
# chain: GUUCCGUUGGCGUAAUGGUAACGCGUCUCCCUCCUAAGGAGAAGACUGCGGGUUCGAGUCCCGUACGGAACG
# Variants of: B1
# Experiment: yeast fitness, log relative to wild type (ln ratio); higher = fitter; tRNA-Arg(CCU), competitive growth, 37 C, 1 M NaCl
# Procedure, shortened: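 BY4742 cells without the chromosomal tRNA-Arg(CCU) gene carried a combinatorial variant library on a HIS3 centromeric plasmid, from two independent transformations. After 4 generations in SC-HIS at 30 °C, pools spent ~6.5 generations (~26.5 h) in SC-HIS 1M NaCl at 37 °C, giving three outputs per input, and 125 bp paired-end Illumina reads counted the variants. Fitness is the natural log of each genotype's generations over the wild type's, with generations taken as OD-scaled log2 output/input frequency weighted by inverse variance across replicates.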
row,Variant,yeast fitness (ln)
1,ACUCCAUUGGCGUAAUGGUAACGCGUUUCCCUCCUAAGGAGACGACUGCGGGUUCGAGUCCCGUACGGAACG [G1A U2C G6A C27U A43C],-0.0863
2,ACUCCAUUGGCGUAAUGGUAACGCGUCUCCCUCCUAAGGAGACGACUGCGGGUUCGAGUCCCGUACGGAUCG [G1A U2C G6A A43C A70U],-0.113
3,ACUCCAUUGGCGUAAUGGUAACGCGUUUCCCUCCUAAGGAGACGACUGCGGGUUCGAGUCCCGUACGGAUCG [G1A U2C G6A C27U A43C A70U],-0.0697
4,ACUCCAUUGGCGUAAUGGUAACGCGUCUCCCUCCUAAGGAGACGAUUGCGGGUUCGAGUCCCGUACGGGUCG [G1A U2C G6A A43C C46U A69G A70U],-0.0463
5,ACUCCAUUGGCGUAAUGGUAACGCGUCUCCCUCCUAAGGAGACGAUUGCGGGUUCGAGUCCCGUACGGGGCG [G1A U2C G6A A43C C46U A69G A70G],-0.191
6,ACUCCAUUGGCGUAAUGGUAACGCGUCUCCCUCCUAAGGAGACGACUGCGGGUUCGAGUCCCGUAUGGAGCG [G1A U2C G6A A43C C66U A70G],-0.12
7,ACUCCAUUGGCGUAAUGGUAACGCGUCUCCCUCCUAAGGAGACGACUGCGGGUUCGAGUCCCGUAUGGAUCG [G1A U2C G6A A43C C66U A70U],-0.083
8,ACUCCAUUGGCGUAAUGGUAACGCGUCUCCCUCCUAAGGAGACGAUUGCGGGUUCGAGUCCCGUACGGAAUG [G1A U2C G6A A43C C46U C71U],-0.0914
9,ACUCCAUUGGCGUAAUGGUAACGCGUCUCCCUCCUAAGGAGAAGACUGCGGGUUCGAGUCCCGUACGGAUUG [G1A U2C G6A A70U C71U],-0.126
10,ACUCCAUUGGCGUAAUGGUAACGCGUCUCCCUCCUAAGGAGAAGACUGCGGGUUCGAGUCCCGUACGGGGUG [G1A U2C G6A A69G A70G C71U],-0.187
11,ACUCCAUUGGCGUAAUGGUAACGCGUUUCCCUCCUAAGGAGACGAUUGCGGGUUCGAGUCCCGUACGGAUCG [G1A U2C G6A C27U A43C C46U A70U],-0.125
12,ACUCCAUUGGCGUAAUGGUAACGCGUUUCCCUCCUAAGGAGACGAUUGCGGGUUCGAGUCCCGUACGGAGCG [G1A U2C G6A C27U A43C C46U A70G],0.0488
13,ACUCCAUUGGCGUAAUGGUAACGCGUCUCCCUCCUAAGGAGACGACUGCGGGUUCGAGUCCCGUAUGGGGUG [G1A U2C G6A A43C C66U A69G A70G C71U],-0.0387
14,ACUCCAUUGGCGUAAUGGUAACGCGUCUCCCUCCUAAGGAGACGACUGCGGGUUCGAGUCCCGUAUGGAGUG [G1A U2C G6A A43C C66U A70G C71U],-0.00743
15,ACUCCGUUGGCGUAAUGGUAACGCGUCUCCCUCCUAAGGAGAAGACUGCGGGUUCGAGUCCCGUACGGAAUG [G1A U2C C71U],-0.00448
16,ACUCCAUUGGCGUAAUGGUAACGCGUCUCCCUCCUAAGGAGACGAUUGCGGGUUCGAGUCCCGUAUGGAUUG [G1A U2C G6A A43C C46U C66U A70U C71U],-0.402
17,ACUCCGUUGGCGUAAUGGUAACGCGUCUCCCUCCUAAGGAGAAGACUGCGGGUUCGAGUCCCGUAUGGAAUG [G1A U2C C66U C71U],-0.189
18,ACUCCAUUGGCGUAAUGGUAACGCGUCUCCCUCCUAAGGAGACGAUUGCGGGUUCGAGUCCCGUAUGGAACG [G1A U2C G6A A43C C46U C66U],-0.085
19,ACUCCAUUGGCGUAAUGGUAACGCGUUUCCCUCCUAAGGAGACGACUGCGGGUUCGAGUCCCGUAUGGAGCG [G1A U2C G6A C27U A43C C66U A70G],-0.3

row,Variant,yeast fitness (ln)
1,ACUCCAUUGGCGUAAUGGUAACGCGUCUCCCUCCUAAGGAGAAGACUGCGGGUUCGAGUCCCGUACGGAACG [G1A U2C G6A],0.00615
2,ACUCCAUUGGCGUAAUGGUAACGCGUCUCCCUCCUAAGGAGACGAUUGCGGGUUCGAGUCCCGUAUGGAGUG [G1A U2C G6A A43C C46U C66U A70G C71U],-0.015
3,ACUCCGUUGGCGUAAUGGUAACGCGUCUCCCUCCUAAGGAGAAGACUGCGGGUUCGAGUCCCGUAUGGAUUG [G1A U2C C66U A70U C71U],-0.106
4,ACUCCGUUGGCGUAAUGGUAACGCGUCUCCCUCCUAAGGAGAAGACUGCGGGUUCGAGUCCCGUAUGGGUCG [G1A U2C C66U A69G A70U],-0.245
5,ACUCCAUUGGCGUAAUGGUAACGCGUUUCCCUCCUAAGGAGACGAUUGCGGGUUCGAGUCCCGUAUGGGGCG [G1A U2C G6A C27U A43C C46U C66U A69G A70G],-0.0972
6,ACUCCAUUGGCGUAAUGGUAACGCGUUUCCCUCCUAAGGAGACGAUUGCGGGUUCGAGUCCCGUAUGGGUCG [G1A U2C G6A C27U A43C C46U C66U A69G A70U],-0.416
7,ACUCCAUUGGCGUAAUGGUAACGCGUCUCCCUCCUAAGGAGACGAUUGCGGGUUCGAGUCCCGUAUGGGUCG [G1A U2C G6A A43C C46U C66U A69G A70U],-0.0607
8,ACUCCAUUGGCGUAAUGGUAACGCGUCUCCCUCCUAAGGAGACGAUUGCGGGUUCGAGUCCCGUAUGGGGCG [G1A U2C G6A A43C C46U C66U A69G A70G],-0.232
9,ACUCCAUUGGCGUAAUGGUAACGCGUCUCCCUCCUAAGGAGACGAUUGCGGGUUCGAGUCCCGUACGGAUCG [G1A U2C G6A A43C C46U A70U],-0.034
10,ACUCCAUUGGCGUAAUGGUAACGCGUCUCCCUCCUAAGGAGACGAUUGCGGGUUCGAGUCCCGUACGGAGCG [G1A U2C G6A A43C C46U A70G],-0.0508
11,ACUCCAUUGGCGUAAUGGUAACGCGUCUCCCUCCUAAGGAGACGAUUGCGGGUUCGAGUCCCGUAUGGGGUG [G1A U2C G6A A43C C46U C66U A69G A70G C71U],-0.0138
12,ACUCCAUUGGCGUAAUGGUAACGCGUUUCCCUCCUAAGGAGACGAUUGCGGGUUCGAGUCCCGUAUGGAGCG [G1A U2C G6A C27U A43C C46U C66U A70G],-0.155
13,ACUCCAUUGGCGUAAUGGUAACGCGUUUCCCUCCUAAGGAGACGAUUGCGGGUUCGAGUCCCGUAUGGAUCG [G1A U2C G6A C27U A43C C46U C66U A70U],-0.0654
14,ACUCCGUUGGCGUAAUGGUAACGCGUCUCCCUCCUAAGGAGAAGACUGCGGGUUCGAGUCCCGUAAGGAUCG [G1A U2C C66A A70U],-0.0191
15,ACUCCAUUGGCGUAAUGGUAACGCGUUUCCCUCCUAAGGAGAAGACUGCGGGUUCGAGUCCCGUACGGAACG [G1A U2C G6A C27U],-0.0466
16,ACUCCGUUGGCGUAAUGGUAACGCGUCUCCCUCCUAAGGAGAAGACUGCGGGUUCGAGUCCCGUAUGGAUCG [G1A U2C C66U A70U],-0.0937
17,ACUCCGUUGGCGUAAUGGUAACGCGUCUCCCUCCUAAGGAGAAGACUGCGGGUUCGAGUCCCGUAUGGAGCG [G1A U2C C66U A70G],-0.297
18,ACUCCAUUGGCGUAAUGGUAACGCGUCUCCCUCCUAAGGAGACGACUGCGGGUUCGAGUCCCGUAUGGGGCG [G1A U2C G6A A43C C66U A69G A70G],-0.309
19,ACUCCAUUGGCGUAAUGGUAACGCGUCUCCCUCCUAAGGAGACGACUGCGGGUUCGAGUCCCGUAUGGGUCG [G1A U2C G6A A43C C66U A69G A70U],-0.275
